# Measurements: paper PMC6174986 (Journal of Clinical Pharmacology, 2018)
# Where two headings read alike, the source gives them in different places.
# How the values were obtained:
# [1] = Population pharmacokinetic analysis of daclatasvir plasma concentrations; assay type: in vivo, human
# In short: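 Japanese adults ≥ 20 years with chronic HCV genotype 1 (compensated cirrhosis allowed) from 4 clinical studies; oral 10 or 60 mg once daily, with asunaprevir or pegIFN/RBV. Plasma levels by validated LC‑MS/MS; below‑LLOQ samples excluded. Nonlinear mixed‑effects model: log‑normal interindividual variability, log‑transform‑both‑sides residual error, backward covariate elimination (P < .001), bootstrap 95% CIs.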
# [2] = cited from earlier work
# [3] = cited from earlier work; remark: listed apart in the source
# [4] = tested on: cytochrome P450 (CYP) 3A4; settings: cited from earlier work
# [5] = healthy Japanese volunteers, within the dose range studied; cited from earlier work
# [6] = tested on: P‐glycoprotein transporter; settings: cited from earlier work
# CYP2D6 = settings: asunaprevir; cited from earlier work
# [7] = Population pharmacokinetic analysis of asunaprevir plasma concentrations; assay type: in vivo, human
# In short: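 Japanese adults ≥20 y with chronic genotype 1 HCV (compensated cirrhosis allowed), from 2 clinical studies; oral 200 or 600 mg twice-daily tablet or 100 mg twice-daily soft-gel. Plasma by validated LC-MS/MS; below-LLOQ excluded. One-compartment, first-order absorption; log-normal IIV on CL/F, V/F; additive log-scale residual. Backward elimination (P < .001); bootstrap 95% CIs; 5th/95th covariate percentiles versus typical.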
# [8] = cited from earlier work; remark: listed apart in the source
# [9] = mild impairment (Child‐Pugh class A cirrhosis); cited from earlier work
# [10] = tested on: organic anion transporting polypeptide(OATP); settings: asunaprevir; cited from earlier work
# [11] = tablet formulation used in phase 1/2 studies; cited from earlier work
# [12] = final popPK model, Japanese HCV subjects
compound,measurement,setting,value
"COC(=O)N[C@H](C(=O)N1CCC[C@H]1c1nc(-c2ccc(-c3ccc(-c4c[nH]c([C@@H]5CCCN5C(=O)[C@@H](NC(=O)OC)C(C)C)n4)cc3)cc2)c[nH]1)C(C)C [daclatasvir, Daclatasvir]",Interindividual variability of CL/F,[1]; base popPK model,39.7%
same,Interindividual variability of V/F,[1]; base popPK model,40.7%
same,Effect of cirrhosis status and ALT/AST levels on CL/F,[1]; covariate analysis,not identified as significant covariates
same,"CL/F reduction, women relative to men",[1]; final model,approximately 10%
same,V/F lower than at median (reference) body weight of 56 kg,"[1]; final model, 5th percentile of baseline body weight, 42.8 kg",~15%
same,V/F higher than at median (reference) body weight of 56 kg,"[1]; final model, 95th percentile of baseline body weight, 78 kg",~22%
same,Interindividual variability of CL/F,[1]; final popPK model,39.4%
same,Interindividual variability of Ka,[1]; final popPK model,86.9%
same,Interindividual variability of V/F,[1]; final popPK model,38.1%
same,"Random effect CL/F: V/F, ω1,2, covariance (correlation)",[1]; final popPK model,0.141 (0.941)
same,"Ka (absorption rate constant), θ3",[1]; [12],0.865 h^‐1
same,"V/F (apparent volume of central compartment), θ2","[1]; final popPK model, Japanese HCV subjects, reference BBWT 56 kg",64.2 L
same,"V/F ∼BBWT (baseline body weight) covariate coefficient, θ14","[1]; final popPK model, reference 56 kg",0.605
same,"CL/F ∼BCRCL (baseline creatinine clearance) covariate coefficient, θ10","[1]; final popPK model, reference 86.48 mL/min",0.235
same,Excreted via feces in an unchanged form,[2],~88%
same,Renal elimination,[2],~7 % of dose
same,Association between exposure and degree of hepatic impairment or biochemical/serological markers of liver dysfunction,[3],no obvious association
same,Effects on levels of the sensitive CYP3A probe midazolam in plasma,[4]; daclatasvir,minimal effects
same,Interaction with CYP3A4,[4]; daclatasvir,substrate and weak inducer
same,Dose‐exposure relationship,[5],generally linear
same,Interaction with P‐glycoprotein transporter,[6]; daclatasvir,substrate and inhibitor
"C=C[C@@H]1C[C@]1(NC(=O)[C@@H]1C[C@@H](Oc2ncc(OC)c3ccc(Cl)cc23)CN1C(=O)[C@@H](NC(=O)OC(C)(C)C)C(C)(C)C)C(=O)NS(=O)(=O)C1CC1 [asunaprevir, Asunaprevir]",Interaction with CYP2D6,CYP2D6,moderate inhibitor
same,Interaction with CYP3A4,[4]; asunaprevir,weak inducer and sensitive substrate
same,Impact of OATP1B1 haplotypes (4 categories) on CL/F,"[7]; covariate analysis, Japanese population",did not show statistical significance
same,CL/F at 5th percentile of time‐varying AST compared with the median baseline AST,"[7]; final model, AST at last PK sampling point 16 U/L, higher",1.57 fold
same,CL/F at 5th percentile of baseline AST relative to median baseline AST of 52 U/L,"[7]; final model, baseline AST 22 U/L, higher",1.67 fold
same,CL/F for cirrhotic subjects relative to subjects without cirrhosis,"[7]; final model, printed as fold lower",0.65 fold
same,Interindividual variability of CL/F,[7]; final popPK model,41.5%
same,Interindividual variability of V/F,[7]; final popPK model,93.4%
same,"Ka (absorption rate constant), θ3",[7]; [12],0.228 h^‐1
same,"V/F (apparent volume of central compartment), θ2","[7]; final popPK model, Japanese HCV subjects, phase 2 tablet reference",75.1 L
same,Observed AUC,"[8]; AI447017, phase 2 study, 200‐mg tablet formulation",2950 ng·h/mL
same,Observed AUC,"[8]; AI447026, phase 3 study, 100‐mg soft‐gel capsule",2155 ng·h/mL
same,Steady‐state exposures,[9],not changed
same,Dose‐exposure relationship,[5],generally increased dose‐proportionally
same,Interaction with p‐glycoprotein,[6]; asunaprevir,weak inhibitor
same,Interaction with OATP‐mediated uptake transport,[10],weak inhibitor and sensitive substrate
same,Food effect,[11],Significant food effects
